# ChEMBL document CHEMBL4190234, “Design, synthesis and anticancer activity of new monastrol analogues bearing 1,3,4-oxadiazole moiety” (Eur J Med Chem, 2017)
# Key:
# MOLT-4 [1] = experiment: Induction of apoptosis in human MOLT4 cells assessed as increase in apoptotic cells at 0.16 uM after 24 hrs by Annexin V-FITC/propidium iodide staining based flow cytometry relative to control; format: functional
# MOLT-4 [2] = experiment: Induction of apoptosis in human MOLT4 cells assessed as live cells at 0.16 uM after 24 hrs by Annexin V-FITC/propidium iodide staining based flow cytometry (reference value: 99.12%); format: functional
# MOLT-4 [3] = experiment: Potency index, ratio of monastrol IC50 to compound IC50 for human MOLT4 cells; format: functional
# MOLT-4 [4] = experiment: Cell cycle arrest in human MOLT4 cells assessed as accumulation at G2/M phase at 0.16 uM after 24 hrs by propidium iodide staining based flow cytometry (reference value: 4.35%); format: functional
# How it was run: (§1)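 MOLT-4 cells (1×10^6) exposed 24 h to 0.160 or 0.430 μM test agent, DMSO (0.002%) control; trypsinized, washed in ice-cold PBS, fixed in ice-cold 70% ethanol ≥2 h at 4°C, washed, stained with propidium iodide DNA kit; cell cycle distribution (pre-G, G0/G1, S, G2/M) by flow cytometry.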
# MOLT-4 [5] = experiment: Induction of apoptosis in human MOLT4 cells assessed as necrotic cells at 0.16 uM after 24 hrs by Annexin V-FITC/propidium iodide staining based flow cytometry (reference value: 0.11%); format: functional
# MOLT-4 [6] = experiment: Cell cycle arrest in human MOLT4 cells assessed as accumulation at S phase at 0.16 uM after 24 hrs by propidium iodide staining based flow cytometry (reference value: 20.55%); format: functional; how it was run: as §1
# MOLT-4 [7] = experiment: Growth inhibition of human MOLT4 cells incubated for 24 hrs by MTT assay; format: functional, cell-based; conditions: MOLT-4, 24 h
# MOLT-4 [8] = experiment: Cell cycle arrest in human MOLT4 cells assessed as accumulation at G0/G1 phase at 0.16 uM after 24 hrs by propidium iodide staining based flow cytometry (reference value: 74.22%); format: functional; how it was run: as §1
# MOLT-4 [9] = experiment: Induction of apoptosis in human MOLT4 cells assessed as late apoptotic cells at 0.16 uM after 24 hrs by Annexin V-FITC/propidium iodide staining based flow cytometry (reference value: 0.24%); format: functional
# MOLT-4 [10] = experiment: Cell cycle arrest in human MOLT4 cells assessed as accumulation of apoptotic cells in pre-G phase at 0.16 uM after 24 hrs by propidium iodide staining based flow cytometry (reference value: 0.88%); format: functional; how it was run: as §1
# MOLT-4 [11] = experiment: Induction of apoptosis in human MOLT4 cells assessed as early apoptotic cells at 0.16 uM after 24 hrs by Annexin V-FITC/propidium iodide staining based flow cytometry (reference value: 0.53%); format: functional
# HL-60(TB) [12] = experiment: Potency index, ratio of monastrol IC50 to compound IC50 for human HL-60(TB) cells; format: functional
# HL-60(TB) [13] = experiment: Cell cycle arrest in human HL-60(TB) cells assessed as accumulation of apoptotic cells in pre-G phase at 0.112 uM after 24 hrs by propidium iodide staining based flow cytometry (reference value: 1.44%); format: functional
# HL-60(TB) [14] = experiment: Induction of apoptosis in human HL-60(TB) cells assessed as increase in apoptotic cells at 0.112 uM after 24 hrs by Annexin V-FITC/propidium iodide staining based flow cytometry relative to control; format: functional
# HL-60(TB) [15] = experiment: Induction of apoptosis in human HL-60(TB) cells assessed as late apoptotic cells at 0.112 uM after 24 hrs by Annexin V-FITC/propidium iodide staining based flow cytometry (reference value: 0.39%); format: functional
# HL-60(TB) [16] = experiment: Cell cycle arrest in human HL-60(TB) cells assessed as accumulation at G0/G1 phase at 0.112 uM after 24 hrs by propidium iodide staining based flow cytometry (reference value: 68.43%); format: functional
# HL-60(TB) [17] = experiment: Induction of apoptosis in human HL-60(TB) cells assessed as early apoptotic cells at 0.112 uM after 24 hrs by Annexin V-FITC/propidium iodide staining based flow cytometry (reference value: 0.84%); format: functional
# HL-60(TB) [18] = experiment: Cell cycle arrest in human HL-60(TB) cells assessed as accumulation at G2/M phase at 0.112 uM after 24 hrs by propidium iodide staining based flow cytometry (reference value: 7.29%); format: functional
# HL-60(TB) [19] = experiment: Induction of apoptosis in human HL-60(TB) cells assessed as necrotic cells at 0.112 uM after 24 hrs by Annexin V-FITC/propidium iodide staining based flow cytometry (reference value: 0.2%); format: functional
# HL-60(TB) [20] = experiment: Induction of apoptosis in human HL-60(TB) cells assessed as live cells at 0.112 uM after 24 hrs by Annexin V-FITC/propidium iodide staining based flow cytometry (reference value: 98.57%); format: functional
# HL-60(TB) [21] = experiment: Cell cycle arrest in human HL-60(TB) cells assessed as accumulation at S phase at 0.112 uM after 24 hrs by propidium iodide staining based flow cytometry (reference value: 22.84%); format: functional
smiles,measurement,setting,value
CCOC(=O)C1=C(C)NC(SCc2nnc(-c3ccc(Cl)cc3)o2)=NC1c1ccc(Cl)cc1Cl (stereo unspecified),fold change (FC),MOLT-4 [1],21
same,Activity,MOLT-4 [2],82.17%
same,Ratio IC50,MOLT-4 [3],3
same,Activity,MOLT-4 [4],26.61%
same,Activity,MOLT-4 [5],1.46%
same,Activity,MOLT-4 [6],17.04%
same,IC50,MOLT-4 [7],80 nM
same,Activity,MOLT-4 [8],38.52%
same,Activity,MOLT-4 [9],5.89%
same,Activity,MOLT-4 [10],17.83%
same,Activity,MOLT-4 [11],10.48%
CCOC(=O)C1=C(C)NC(SCc2nnc(-c3ccc(Cl)cc3)o2)=NC1c1cccc(Cl)c1 (stereo unspecified),Ratio IC50,HL-60(TB) [12],2.5
same,Activity,HL-60(TB) [13],24.72%
same,fold change (FC),HL-60(TB) [14],19.3
same,Activity,HL-60(TB) [15],6.67%
same,Activity,HL-60(TB) [16],32.88%
same,Activity,HL-60(TB) [17],17.09%
same,Activity,HL-60(TB) [18],14.81%
same,Activity,HL-60(TB) [19],1.36%
same,Activity,HL-60(TB) [20],75.28%
same,IC50,MOLT-4 [7],1790 nM
same,Activity,HL-60(TB) [21],27.59%
CCOC(=O)C1=C(C)NC(SCc2nnc(-c3ccc(Cl)cc3)o2)=NC1c1ccc(Br)cc1 (stereo unspecified),Ratio IC50,MOLT-4 [3],3
same,IC50,MOLT-4 [7],86 nM
CCOC(=O)C1=C(C)NC(SCc2nnc(-c3ccc(Cl)cc3)o2)=NC1c1ccc(Cl)cc1 (stereo unspecified),Ratio IC50,HL-60(TB) [12],1.5
same,IC50,MOLT-4 [7],623 nM
